In ChEMBL document CHEMBL1141826, “From a phagostimulant natural product to semisynthetic antifeedants against Spodoptera littoralis larvae: chemical transformations of the neoclerodane diterpenoid scutegalin B” (J Nat Prod, 1999):

Columns and labels:
Spodoptera littoralis [1] = experiment: Antifeedant activity against sixth stadium larvae of Spodoptera littoralis after 16 hrs; assay type: functional, organism-based
Summary of the method: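 No-choice feeding test: glass-fiber disks (2.1 cm) made palatable with 100 μL 0.05 M sucrose, then treated with 100 μL of test solution at 1, 10, 100 or 1000 ppm and offered to S. littoralis larvae. Ended at 16 h, when 50% of control disks were consumed. Disks were reweighed, and EC50 for 50% reduction in feeding was estimated relative to the sucrose control. 10 replications per concentration.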

Spodoptera littoralis [2] = experiment: Antifeedant activity against sixth stadium larvae of Spodoptera littoralis assessed as antifeedant index at 100 ppm after 16 hrs; assay type: functional
Summary of the method: (§1)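 Choice test: sixth-stadium larvae were starved 4 h and each placed in a Petri dish with two sucrose-treated glass-fiber disks (100 μL 0.05 M, 2.1 cm), one a control and one carrying compound at 100 ppm. Disks were reweighed, and index = [(C−T)/(C+T)]×100 from weights eaten. Negative values mean phagostimulation. 10 replications; Wilcoxon signed-ranks test, P<0.05.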

Spodoptera littoralis [3] = experiment: Phagostimulant activity against sixth stadium larvae of Spodoptera littoralis assessed as antifeedant index at 100 ppm after 16 hrs; assay type: functional; summary of the method: as §1

Row | SMILES | EC50 (Spodoptera littoralis [1]) [ppm] | Activity (Spodoptera littoralis [2]) [%] | Activity (Spodoptera littoralis [3]) [%]
1 | CC(=O)O[C@@H]1[C@@H](C)[C@](C)(CC[C@H]2CCOC2=O)[C@H]2C[C@@H]3C[C@]4(CO4)[C@]2([C@@H](O)O3)[C@H]1O | 51 | 67 | 
2 | C/C=C(\C)C(=O)O[C@H]1O[C@@H]2C[C@@H]3[C@@](C)(CC[C@H]4CCOC4=O)[C@H](C)C(=O)[C@H](OC(C)=O)[C@]13[C@@]1(CO1)C2 | 350 | 36.5 | 
3 | C/C=C(\C)C(=O)O[C@H]1C[C@H](C)[C@](C)([C@@H](O)CC2=CC(=O)OC2)[C@H]2CCC[C@]3(CO3)[C@]12COC(C)=O [SCUTALPIN C] | < 1 | 96.8 | 
4 | CC(=O)OCC[C@H](CC[C@@]1(C)[C@H](C)[C@@H](OC(C)=O)[C@H](OC(C)=O)[C@]23C(=O)O[C@H](C[C@H]12)C[C@]31CO1)COC(C)=O |  |  | -27.4
5 | CC(=O)O[C@H]1C(=O)[C@@H](C)[C@](C)(CC[C@H]2CCOC2=O)[C@H]2C[C@@H]3C[C@]4(CO4)[C@@]21C(=O)O3 | > 1000 | 44.1 | 
6 | C/C=C(\C)C(=O)O[C@H]1O[C@@H]2C[C@@H]3[C@@](C)(CC[C@H](CO)CCO)[C@H](C)[C@@H](OC(C)=O)[C@H](OC(C)=O)[C@]13[C@@]1(CO1)C2 |  | 18.8 | 
7 | CC(=O)O[C@@H]1[C@@H](C)[C@](C)(CC[C@H]2CCOC2=O)[C@H]2C[C@@H]3C[C@]4(CO4)[C@]2([C@@H](O)O3)[C@H]1OC(C)=O | > 1000 | 34 | 
8 | C/C=C(\C)C(=O)O[C@H]1O[C@@H]2C[C@@H]3[C@@](C)(CC[C@@H](CCOC(C)=O)COC(C)=O)[C@H](C)[C@@H](OC(C)=O)[C@H](OC(C)=O)[C@]13[C@@]1(CO1)C2 |  |  | -0.4
9 | CC(=O)O[C@H]1C[C@@H](C)[C@](C)([C@@H]2C[C@H]3C=CO[C@H]3O2)[C@H]2C[C@@H]3C[C@]4(CO4)[C@]12C(OC(=O)C(C)C)O3 (some centres not stated) [JODRELLIN B] |  | 100 | 
10 | CO[C@H]1O[C@@H]2C[C@@H]3[C@@](C)(CC[C@H]4CCOC4=O)[C@H](C)[C@@H](OC(C)=O)[C@H](OC(C)=O)[C@]13[C@@]1(CO1)C2 |  |  | -29.5
11 | CC(=O)O[C@@H]1C[C@@H]2[C@@](C)(CC[C@H]3CCOC3=O)[C@H](C)[C@@H](OC(C)=O)[C@H](OC(C)=O)[C@@]2(C=O)[C@@]2(CO2)C1 |  | 17.2 | 
12 | CC(=O)OCC[C@H](CC[C@@]1(C)[C@H](C)[C@@H](OC(C)=O)[C@H](OC(C)=O)[C@]23[C@@H]1C[C@H](C[C@]21CO1)O[C@@H]3O)COC(C)=O |  |  | -38.8
13 | C/C=C(\C)C(=O)O[C@H]1O[C@@H]2C[C@@H]3[C@@](C)(CC[C@H]4CCOC4=O)[C@H](C)[C@@H](O)[C@H](OC(C)=O)[C@]13[C@@]1(CO1)C2 | > 1000 | 29.3 | 
14 | CC(=O)OC1O[C@@H]2C[C@@H]3[C@@](C)([C@@H]4C[C@H]5C=CO[C@H]5O4)[C@H](C)C[C@H](OC(C)=O)[C@]13[C@@]1(CO1)C2 (some centres not stated) [JODRELLIN A] |  | 92 | 
15 | C/C=C(\C)C(=O)O[C@H]1O[C@@H]2C[C@@H]3[C@@](C)(CC[C@H]4CCO[C@H]4O)[C@H](C)[C@@H](O)[C@H](OC(C)=O)[C@]13[C@@]1(CO1)C2 [SCUTEGALIN B] | 870 |  | -27
16 | C/C=C(\C)C(=O)O[C@H]1O[C@@H]2C[C@@H]3[C@@](C)(CC[C@H]4CCOC4=O)[C@H](C)[C@@H](OC(C)=O)[C@H](O)[C@]13[C@@]1(CO1)C2 | > 1000 | 18.6 | 
17 | CC(=O)O[C@@H]1[C@@H](C)[C@](C)(CC[C@H]2CCOC2=O)[C@H]2C[C@@H]3C[C@]4(CO4)[C@]2([C@@H](OC(=O)C(C)C)O3)[C@H]1O | > 1000 | 37.5 | 
18 | CC(=O)O[C@@H]1[C@@H](C)[C@](C)(CC[C@H]2CCOC2=O)[C@H]2C[C@@H](OC(=O)C(C)C)C[C@]3(CO3)[C@]2(C=O)[C@H]1OC(C)=O |  |  | -10
